In ChEMBL document CHEMBL1137403, “Discovery of 2-[4-{{2-(2S,5R)-2-cyano-5-ethynyl-1-pyrrolidinyl]-2-oxoethyl]amino]- 4-methyl-1-piperidinyl]-4-pyridinecarboxylic acid (ABT-279): a very potent, selective, effective, and well-tolerated inhibitor of dipeptidyl peptidase-IV, useful for the treatment of diabetes” (J Med Chem, 2006):
The source made the active and inactive calls. The rule behind the calls is not given here.

Tests used:
[1] = Half life in Sprague-Dawley rat at 5 mg/kg, po; format: ADME, organism-based; set-up: dose 5 mg/kg, route oral; details: in vivo
[2] = Volume of distribution in terminal phase in Sprague-Dawley rat at 5 mg/kg, iv; format: ADME, organism-based; set-up: dose 5 mg/kg, route intravenous; details: in vivo, read-out: Vbeta
[3] = target: Voltage-gated inwardly rectifying potassium channel KCNH2 (Homo sapiens, UniProt Q12809); assay: Binding affinity to hERG
Sequence of Voltage-gated inwardly rectifying potassium channel KCNH2 (Q12809 whole entry): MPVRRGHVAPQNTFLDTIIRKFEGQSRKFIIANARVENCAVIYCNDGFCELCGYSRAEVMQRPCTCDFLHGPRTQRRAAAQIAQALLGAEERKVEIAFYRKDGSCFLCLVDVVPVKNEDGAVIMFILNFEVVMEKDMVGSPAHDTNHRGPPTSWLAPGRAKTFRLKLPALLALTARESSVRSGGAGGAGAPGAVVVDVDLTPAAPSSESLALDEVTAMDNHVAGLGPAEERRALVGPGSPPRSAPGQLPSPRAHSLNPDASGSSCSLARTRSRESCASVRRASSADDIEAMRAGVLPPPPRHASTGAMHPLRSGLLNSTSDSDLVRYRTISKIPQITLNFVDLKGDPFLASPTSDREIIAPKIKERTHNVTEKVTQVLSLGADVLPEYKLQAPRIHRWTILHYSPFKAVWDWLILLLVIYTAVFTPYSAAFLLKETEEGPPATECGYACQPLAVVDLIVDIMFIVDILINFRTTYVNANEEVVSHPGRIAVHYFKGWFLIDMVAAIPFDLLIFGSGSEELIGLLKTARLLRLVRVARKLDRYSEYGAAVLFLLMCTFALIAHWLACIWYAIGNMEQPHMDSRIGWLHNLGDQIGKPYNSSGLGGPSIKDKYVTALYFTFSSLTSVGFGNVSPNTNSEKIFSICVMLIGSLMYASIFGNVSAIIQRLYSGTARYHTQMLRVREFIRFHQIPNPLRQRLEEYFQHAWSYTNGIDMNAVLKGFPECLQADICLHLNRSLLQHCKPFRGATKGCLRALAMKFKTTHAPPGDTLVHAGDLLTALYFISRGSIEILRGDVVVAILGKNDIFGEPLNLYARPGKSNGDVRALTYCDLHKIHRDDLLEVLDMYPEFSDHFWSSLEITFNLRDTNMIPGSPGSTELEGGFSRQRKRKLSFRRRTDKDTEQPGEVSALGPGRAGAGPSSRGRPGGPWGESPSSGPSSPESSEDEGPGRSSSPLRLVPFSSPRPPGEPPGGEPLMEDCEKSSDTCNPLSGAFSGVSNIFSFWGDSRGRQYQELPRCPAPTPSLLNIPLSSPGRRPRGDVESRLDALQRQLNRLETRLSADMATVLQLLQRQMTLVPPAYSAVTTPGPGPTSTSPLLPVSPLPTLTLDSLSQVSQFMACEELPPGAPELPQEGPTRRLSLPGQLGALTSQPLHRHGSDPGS

Salmonella typhi = assay: Mutagenicity against Salmonella typhi by miniAmes test upto 2 mg/well; format: functional, organism-based; details: Salmonella enterica subsp. enterica serovar Typhi
[4] = Half life in Sprague-Dawley rat at 5 mg/kg, iv; format: ADME, organism-based; set-up: dose 5 mg/kg, route intravenous; details: in vivo
[5] = Half life in Beagle dog at 2.5 mg/kg, iv; format: ADME, organism-based, Canis lupus familiaris; set-up: dose 2.5 mg/kg, route intravenous; details: in vivo
[6] = AUC (0-24h) in dog; format: ADME, organism-based, Canis lupus familiaris; set-up: time < 24 hr; details: plasma
Prolyl endopeptidase = target: T1, Prolyl endopeptidase (Homo sapiens, UniProt P48147); assay: Inhibition of POP
T1 sequence (P48147 whole entry): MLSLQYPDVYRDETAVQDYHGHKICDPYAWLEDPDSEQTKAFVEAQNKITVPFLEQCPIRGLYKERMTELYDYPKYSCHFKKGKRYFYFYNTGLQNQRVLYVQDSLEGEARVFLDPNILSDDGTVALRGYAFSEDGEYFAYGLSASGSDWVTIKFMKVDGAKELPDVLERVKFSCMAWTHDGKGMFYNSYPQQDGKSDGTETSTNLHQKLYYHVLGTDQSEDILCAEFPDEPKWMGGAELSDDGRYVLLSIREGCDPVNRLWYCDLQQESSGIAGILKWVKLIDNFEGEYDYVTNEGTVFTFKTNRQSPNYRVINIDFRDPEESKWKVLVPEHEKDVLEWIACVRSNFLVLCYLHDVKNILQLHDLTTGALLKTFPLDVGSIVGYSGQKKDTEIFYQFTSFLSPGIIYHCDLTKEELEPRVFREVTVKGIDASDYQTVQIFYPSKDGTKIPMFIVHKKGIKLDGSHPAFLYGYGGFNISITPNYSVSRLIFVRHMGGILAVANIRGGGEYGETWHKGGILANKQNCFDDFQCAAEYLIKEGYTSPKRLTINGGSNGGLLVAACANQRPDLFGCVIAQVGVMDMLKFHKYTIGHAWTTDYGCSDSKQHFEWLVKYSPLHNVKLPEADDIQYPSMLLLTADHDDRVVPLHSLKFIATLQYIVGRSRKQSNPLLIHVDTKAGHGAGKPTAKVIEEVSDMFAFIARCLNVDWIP

Canis familiaris [7] = assay: Hemodynamic activity in dog upto 28 ug/ml, iv; format: functional, organism-based; details: Canis lupus familiaris
Outline: (§1)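 Hemodynamic and electrocardiographic profile recorded in anesthetized rats or dogs given the drug intravenously, at plasma concentrations up to 28 µg/mL.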

[8] = Oral bioavailability in cynomolgus monkey at 2.5 mg/kg, po; format: ADME, organism-based, Macaca fascicularis; details: in vivo
Rattus norvegicus [9] = assay: Electrocardiographic activity in rat upto 28 ug/ml, iv; format: functional, organism-based; outline: as §1
Dipeptidyl peptidase 9 = Dipeptidyl peptidase 9 (Homo sapiens, UniProt Q86TI2)
Sequence of Dipeptidyl peptidase 9 (Q86TI2 whole entry): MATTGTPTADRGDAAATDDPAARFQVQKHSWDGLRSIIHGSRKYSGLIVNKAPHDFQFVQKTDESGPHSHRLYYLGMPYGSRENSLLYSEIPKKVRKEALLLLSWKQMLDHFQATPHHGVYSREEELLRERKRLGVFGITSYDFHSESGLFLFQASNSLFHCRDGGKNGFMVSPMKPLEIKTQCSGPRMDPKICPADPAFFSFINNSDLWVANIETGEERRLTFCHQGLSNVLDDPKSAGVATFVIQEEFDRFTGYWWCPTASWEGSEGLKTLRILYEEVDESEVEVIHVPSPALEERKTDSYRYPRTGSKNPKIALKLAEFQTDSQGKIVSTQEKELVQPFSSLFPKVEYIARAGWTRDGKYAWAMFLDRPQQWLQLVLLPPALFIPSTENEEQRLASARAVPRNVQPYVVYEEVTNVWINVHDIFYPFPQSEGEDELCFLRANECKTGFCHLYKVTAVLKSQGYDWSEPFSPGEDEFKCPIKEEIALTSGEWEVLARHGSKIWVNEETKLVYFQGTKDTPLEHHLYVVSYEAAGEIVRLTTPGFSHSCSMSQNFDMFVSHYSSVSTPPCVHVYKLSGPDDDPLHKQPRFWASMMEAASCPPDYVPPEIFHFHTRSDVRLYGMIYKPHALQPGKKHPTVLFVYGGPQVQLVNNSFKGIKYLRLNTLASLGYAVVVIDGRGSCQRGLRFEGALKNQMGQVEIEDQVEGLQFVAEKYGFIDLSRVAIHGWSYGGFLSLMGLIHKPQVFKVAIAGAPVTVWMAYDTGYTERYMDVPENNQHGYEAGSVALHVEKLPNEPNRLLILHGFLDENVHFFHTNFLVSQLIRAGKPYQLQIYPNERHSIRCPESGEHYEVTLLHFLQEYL

Dipeptidyl peptidase 8 = Dipeptidyl peptidase 8 (Homo sapiens, UniProt Q6V1X1)
Sequence of Dipeptidyl peptidase 8 (Q6V1X1 whole entry): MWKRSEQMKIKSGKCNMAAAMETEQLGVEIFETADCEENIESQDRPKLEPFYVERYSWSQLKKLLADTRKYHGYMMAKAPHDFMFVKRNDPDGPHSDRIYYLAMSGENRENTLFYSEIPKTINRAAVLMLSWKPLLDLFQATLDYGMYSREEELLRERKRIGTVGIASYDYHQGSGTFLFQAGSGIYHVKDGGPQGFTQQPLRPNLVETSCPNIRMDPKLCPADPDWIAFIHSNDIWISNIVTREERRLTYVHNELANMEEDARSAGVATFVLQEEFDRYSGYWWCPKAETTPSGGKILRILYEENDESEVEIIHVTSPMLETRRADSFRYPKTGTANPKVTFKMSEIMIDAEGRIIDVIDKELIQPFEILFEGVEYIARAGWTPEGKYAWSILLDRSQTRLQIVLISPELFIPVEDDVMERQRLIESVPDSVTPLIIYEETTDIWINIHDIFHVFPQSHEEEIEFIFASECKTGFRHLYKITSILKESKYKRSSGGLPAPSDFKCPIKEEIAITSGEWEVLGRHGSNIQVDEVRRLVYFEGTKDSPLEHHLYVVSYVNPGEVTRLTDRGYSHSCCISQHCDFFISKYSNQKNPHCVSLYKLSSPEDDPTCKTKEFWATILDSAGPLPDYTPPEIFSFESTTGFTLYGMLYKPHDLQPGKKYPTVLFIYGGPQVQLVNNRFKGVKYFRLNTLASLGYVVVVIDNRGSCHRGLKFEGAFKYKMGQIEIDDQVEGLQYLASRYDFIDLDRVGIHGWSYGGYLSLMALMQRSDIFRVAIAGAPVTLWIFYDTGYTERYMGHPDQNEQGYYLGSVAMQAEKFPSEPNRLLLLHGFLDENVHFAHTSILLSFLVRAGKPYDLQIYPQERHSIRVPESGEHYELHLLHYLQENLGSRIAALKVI

Canis familiaris [10] = assay: Electrocardiographic activity in dog upto 28 ug/ml, iv; format: functional, organism-based; details: Canis lupus familiaris; outline: as §1
[11] = Oral bioavailability in Beagle dog at 2.5 mg/kg, po; format: ADME, organism-based, Canis lupus familiaris; details: in vivo
Cytochrome P450 3A4 = Cytochrome P450 3A4 (Homo sapiens, UniProt P08684); assay: Inhibition of CYP3A4; format: ADME
Sequence of Cytochrome P450 3A4 (P08684 whole entry): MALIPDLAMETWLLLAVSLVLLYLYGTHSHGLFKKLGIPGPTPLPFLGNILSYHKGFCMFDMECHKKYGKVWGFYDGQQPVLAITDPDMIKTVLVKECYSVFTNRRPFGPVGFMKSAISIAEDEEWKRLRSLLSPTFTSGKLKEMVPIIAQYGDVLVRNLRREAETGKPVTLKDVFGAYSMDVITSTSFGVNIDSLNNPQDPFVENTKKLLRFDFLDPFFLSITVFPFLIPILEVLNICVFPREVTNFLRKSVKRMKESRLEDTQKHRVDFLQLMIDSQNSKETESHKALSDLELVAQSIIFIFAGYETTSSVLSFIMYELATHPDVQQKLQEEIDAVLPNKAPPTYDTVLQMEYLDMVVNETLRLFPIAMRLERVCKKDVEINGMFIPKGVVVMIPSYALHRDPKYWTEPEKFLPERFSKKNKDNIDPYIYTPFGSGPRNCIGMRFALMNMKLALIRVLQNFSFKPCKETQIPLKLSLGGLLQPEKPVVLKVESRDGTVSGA

Rattus norvegicus [12] = species: Rattus norvegicus; assay: Reduction in postprandial glucose excursion in Zucker rat measured as AUC glucose (0-240 min) relative to control; format: functional; set-up: scale not given: the % may be the effect or the level left
Outline: (§2)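 Female ZDF rats, 10 weeks old, fasted overnight, then dosed orally with vehicle or drug. Four hours after dosing (t = 0) they had free access for 4 h to a liquid mixed meal (Ensure). Plasma was sampled for drug level, active GLP-1, insulin, glucagon and glucose.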

[13] = Cmax in Sprague-Dawley rat at 5 mg/kg, po; format: ADME, organism-based; set-up: dose 5 mg/kg, route oral; details: in vivo
Rattus norvegicus [14] = species: Rattus norvegicus; assay: GLP1 level in Zucker rat after 10 mins; format: functional; outline: as §2
[15] = Tmax in Beagle dog at 2.5 mg/kg, po; format: ADME, organism-based, Canis lupus familiaris; set-up: dose 2.5 mg/kg, route oral; details: in vivo
Rattus norvegicus [16] = species: Rattus norvegicus; assay: Insulin level in Zucker rat after 10 mins; format: functional; outline: as §2
Rattus norvegicus [17] = assay: Hemodynamic activity in rat upto 28 ug/ml, iv; format: functional, organism-based; outline: as §1
[18] = Volume of distribution in terminal phase in cynomolgus monkey at 2.5 mg/kg, iv; format: ADME, organism-based, Macaca fascicularis; set-up: dose 2.5 mg/kg, route intravenous; details: in vivo, read-out: Vbeta
[19] = Half life in cynomolgus monkey at 2.5 mg/kg, po; format: ADME, organism-based, Macaca fascicularis; set-up: dose 2.5 mg/kg, route oral; details: in vivo
[20] = AUC (0-24h) in rat; format: ADME, organism-based; set-up: time < 24 hr; details: plasma
[21] = AUC in Sprague-Dawley rat at 5 mg/kg, po; format: ADME, organism-based; set-up: dose 5 mg/kg, route oral; details: plasma
Rattus norvegicus [22] = species: Rattus norvegicus; assay: Reduction in postprandial glucose excursion in Zucker rat measured as AUC glucose (0-240 min); format: functional, organism-based; set-up: time < 4 hr; outline: as §2
Dipeptidyl peptidase 2 = Dipeptidyl peptidase 2 (Homo sapiens, UniProt Q9UHL4); assay: Inhibition of DPP7

SMILES: C#C[C@H]1CC[C@@H](C#N)N1C(=O)CNC1(C)CCN(c2cc(C(=O)O)ccn2)CC1
- half-life [1]: 4.7 h
- Vd [2]: 6.7 L/kg
- Ki [3]: > 45.1 µM
- Activity (Salmonella typhi): inactive
- half-life [4]: 6.8 h
- half-life [5]: 6.4 h
- AUC(0-t) at 24 h [6]: 36000 ng·h/mL
- Ki (Prolyl endopeptidase): > 30 µM
- Activity (Canis familiaris [7]): Active
- bioavailability [8]: 11.2%
- Activity (Rattus norvegicus [9]): Active
- Ki (Dipeptidyl peptidase 9): > 30 µM
- Ki (Dipeptidyl peptidase 8): > 30 µM
- Activity (Canis familiaris [10]): Active
- bioavailability [11]: 35.2%
- IC50 (Cytochrome P450 3A4): > 30 µM
- Activity (Rattus norvegicus [12]): 50%
- Cmax [13]: 370 ng/mL
- Activity (Rattus norvegicus [14]): 29 pM
- Tmax [15]: 0.8 h
- Activity (Rattus norvegicus [16]): 39 ng/mL
- Activity (Rattus norvegicus [17]): Active
- Vd [18]: 1.3 L/kg
- half-life [19]: 2 h
- AUC(0-t) at 24 h [20]: 39000 ng·h/mL
- AUC [21]: 2100 ng·h/mL
- AUC (Rattus norvegicus [22]): 12500 mg/dL·min
- Ki (Dipeptidyl peptidase 2): > 30 µM
